In publication PMC11864002 (Journal of Enzyme Inhibition and Medicinal Chemistry, 2025):
Positions count from the first letter of the chain named. Values joined by “and” are separate entries in the source; they are usually repeats but may differ in a detail not shown here. Equal values may be shown once.

Key:
[1] = molecular target: T1, MalA R400H (Saccharolobus solfataricus, UniProt D0KQM8, R400H); assay: Inhibition kinetics; type: biochemical, Saccharolobus solfataricus 98/2
T1 sequence (D0KQM8 1-700 R400H): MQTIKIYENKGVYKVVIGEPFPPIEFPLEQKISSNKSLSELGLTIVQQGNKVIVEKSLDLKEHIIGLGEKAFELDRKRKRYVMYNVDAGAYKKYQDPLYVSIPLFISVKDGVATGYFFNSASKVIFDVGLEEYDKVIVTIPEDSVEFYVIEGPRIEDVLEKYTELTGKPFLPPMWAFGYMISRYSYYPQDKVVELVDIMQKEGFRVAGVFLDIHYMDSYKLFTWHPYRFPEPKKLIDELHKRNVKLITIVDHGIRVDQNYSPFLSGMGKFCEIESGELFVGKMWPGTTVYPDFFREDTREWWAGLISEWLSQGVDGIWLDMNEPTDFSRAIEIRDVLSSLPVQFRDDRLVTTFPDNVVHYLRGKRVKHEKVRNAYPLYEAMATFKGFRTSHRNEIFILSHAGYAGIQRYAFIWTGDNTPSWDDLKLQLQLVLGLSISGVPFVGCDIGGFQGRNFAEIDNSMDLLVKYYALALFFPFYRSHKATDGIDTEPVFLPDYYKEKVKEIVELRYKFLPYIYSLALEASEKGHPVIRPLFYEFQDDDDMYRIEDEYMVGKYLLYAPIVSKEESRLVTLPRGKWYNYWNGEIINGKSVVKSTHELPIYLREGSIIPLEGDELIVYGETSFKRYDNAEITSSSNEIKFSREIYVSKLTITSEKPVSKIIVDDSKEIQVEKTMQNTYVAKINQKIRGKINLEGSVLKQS
Method in brief: (§1)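 Inhibition kinetics at 85 °C under the standard pNP-α-D-Glc assay (100 mM sodium citrate pH 5.0; stopped with sodium carbonate, A420). Enzyme per reaction: R400H 26 µg, R400G 45 µg, wild type 0.9 µg. Inhibitor ranges: 1-DNJ 0.02–25.0 µM, acarbose 10.0–500 µM, NB-DNJ 0.5–25.0 µM.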

[2] = molecular target: T2, MalA WT (Saccharolobus solfataricus, UniProt D0KQM8); assay: Differential scanning fluorimetry with inhibitors/NAC, MalA WT; type: binding, Saccharolobus solfataricus 98/2
T2 sequence (D0KQM8 1-700): T1 sequence (D0KQM8 1-700 R400H) with H400R
Method in brief: (§2)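 His-tagged MalA (WT, R400G or R400H) was expressed in E. coli BL21(DE3) RIL, heat-fractionated at 70 °C and Ni-purified. Each enzyme ([…]) was mixed with SYPRO Orange in 0.2 M sodium citrate pH 5.0, sodium phosphate pH 7.0 or sodium borate pH 8.5, in triplicate. Held 10 min at 25 °C, scanned 25–95 °C ([…]), then held 10 min. Ligands: 1-DNJ or NB-DNJ 0.1/0.8 mM, acarbose 0.4/1.0 mM, NAC 10/30 mM. Tm fitted on normalised fluorescence; SD from […] replicates.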

[3] = molecular target: T3, MalA R400G (Saccharolobus solfataricus, UniProt D0KQM8, R400G); assay: Differential scanning fluorimetry with inhibitors/NAC, MalA R400G; type: binding, Saccharolobus solfataricus 98/2
T3 sequence (D0KQM8 1-700 R400G): T1 sequence (D0KQM8 1-700 R400H) with H400G
Method in brief: as §2

[4] = molecular target: T1, MalA R400H; assay: IC50 determination on pNP-α-D-Glc, MalA R400H; type: biochemical, Saccharolobus solfataricus 98/2
Method in brief: (§3)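 Standard assay: 10 mM pNP-α-D-Glc in 100 mM sodium citrate pH 5.0, 85 °C, 2 min. Enzyme per reaction: WT 0.9 µg, R400H 26 µg, R400G 45 µg. Stopped on ice with sodium carbonate pH 10.2; A420 read at room temperature. Inhibitor ranges: 1-DNJ up to 5 mM, acarbose up to 9 mM, NB-DNJ up to 1 mM.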

[5] = molecular target: T3, MalA R400G; assay: IC50 determination on pNP-α-D-Glc, MalA R400G; type: biochemical, Saccharolobus solfataricus 98/2
Method in brief: as §3

[6] = molecular target: T3, MalA R400G; assay: Inhibition kinetics; type: biochemical, Saccharolobus solfataricus 98/2
Method in brief: as §1

[7] = molecular target: T4, MalA wild-type (Saccharolobus solfataricus, UniProt D0KQM8); assay: Inhibition kinetics; type: biochemical, Saccharolobus solfataricus 98/2
T4 sequence (D0KQM8 1-700): T1 sequence (D0KQM8 1-700 R400H) with H400R

[8] = tested on: recombinant GAA; settings: cited from earlier work
[9] = molecular target: T1, MalA R400H; assay: Differential scanning fluorimetry with inhibitors/NAC, MalA R400H; type: binding, Saccharolobus solfataricus 98/2
Method in brief: as §2

[10] = molecular target: T4, MalA wild-type; assay: IC50 determination on pNP-α-D-Glc, MalA wild-type; type: biochemical, Saccharolobus solfataricus 98/2
Method in brief: as §3

[11] = tested on: α-glucosidase from rice; assay: Differential scanning fluorimetry with NAC, α-glucosidase from rice; type: binding; settings: GH31 GAA from rice, Figure S7
Method in brief: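 Rice α-glucosidase (type V, 2.5 µg) in 0.2 M sodium borate pH 8.0 with SYPRO Orange, in triplicate, with NAC present. Thermal scan 25–95 °C in 1 °C increments every 0.5 min. Fluorescence normalised to each scan's maximum. Tm calculated per Niesen by curve fitting.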

[12] = tested on: recombinant GAA; settings: 10 mM NAC; cited from earlier work
[13] = tested on: COS-7 cells; settings: transiently expressed in COS-7 cells, substrate MU-α-D-Glc; cited from earlier work
[14] = Melting temperature of the enzymes by differential scanning fluorimetry; type: physicochemical; settings: for Tm: DSF
Method in brief: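 Recombinant human GAA (2.5 µg) with SYPRO Orange in 150 mM NaCl plus 50 mM sodium phosphate pH 7.4 or 50 mM sodium acetate, in triplicate. Scanned 25–95 °C in 1 °C increments every 1 min. Fluorescence normalised to each scan's maximum. Tm derived per Niesen by curve fitting.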

Compound | Ki [1] [µM] | Tm MalA WT ([2]; 0.1 mM inhibitor) [°C] | Tm MalA WT ([2]; 0.8 mM inhibitor) [°C] | Tm MalA R400G ([3]; 0.1 mM inhibitor) [°C] | Tm MalA R400G ([3]; 0.8 mM inhibitor) [°C] | IC50 [4] [µM] | IC50 [5] [µM] | Ki [6] [µM] | Ki [7] [µM] | IC50 [8] [µM] | Tm MalA R400H ([9]; 0.1 mM inhibitor) [°C] | Tm MalA R400H ([9]; 0.8 mM inhibitor) [°C] | IC50 [10] [µM] | also measured
OC[C@H]1NC[C@H](O)[C@@H](O)[C@@H]1O [1-DNJ, 1-deoxynojirimycin] | 2.2 | 84.1 ± 0.5 | 87.1 ± 0.3 | 66.4 ± 0.2 | 67.5 ± 0.3 | 30 ± 2.3 | 224 ± 41 | 1.4 | 0.009 | 20 | 65.5 ± 0.2 | 64.1 ± 0.1 | 0.1 ± 0.01 | –
C[C@H]1O[C@H](O[C@H]2[C@H](O)[C@@H](O)[C@@H](O[C@H]3[C@H](O)[C@@H](O)C(O)O[C@@H]3CO)O[C@@H]2CO)[C@H](O)[C@@H](O)[C@@H]1N[C@H]1C=C(CO)[C@@H](O)[C@H](O)[C@H]1O (some centres unmarked) [Acarbose, acarbose] | 72 | – | – | – | – | 830 ± 91.5 | 912 ± 67.5 | 23 | 0.98 | – | – | – | 20.2 ± 0.9 | Tm MalA WT ([2]; 0.4 mM inhibitor): 79.1 ± 0.9 °C; ΔTm ([2]; 0.4 mM inhibitor, vs no inhibitor): +2.0 °C; Tm MalA WT ([2]; 1.0 mM inhibitor): 79.8 ± 0.7 °C; Tm MalA R400G ([3]; 0.4 mM inhibitor): 65 ± 0.04 °C; Tm MalA R400G ([3]; 1.0 mM inhibitor): 65 ± 0.1 °C; Tm MalA R400H ([9]; 0.4 mM inhibitor): 64.2 ± 0.1 °C; Tm MalA R400H ([9]; 1.0 mM inhibitor): 64.2 ± 0.2 °C
CC(=O)N[C@@H](CS)C(=O)O [NAC, N-acetylcysteine] | – | – | – | – | – | – | – | – | – | – | – | – | – | Tm MalA WT ([2]; 10 mM NAC): 75.8 ± 0.86 °C; Tm MalA WT ([2]; 30 mM NAC): 79.6 ± 0.54 °C; stabilising effect [11]: no stabilising effect; Tm MalA R400G ([3]; 10 mM NAC): 65.5 ± 0.04 °C; Tm MalA R400G ([3]; 30 mM NAC): 67.3 ± 0.11 °C; Tm MalA R400H ([9]; 10 mM NAC): 64.9 ± 0.03 °C; Tm MalA R400H ([9]; 30 mM NAC): 67.7 ± 0.13 °C; increase of Tm [12]: 10.5 ± 0.5 °C and 10.5 °C
CCCCN1C[C@H](O)[C@@H](O)[C@H](O)[C@H]1CO [NB-DNJ, N-butyldeoxynojirimycin] | 0.7 | 86 ± 0.7 | 85.1 ± 0.6 | 65.6 ± 0.2 | 63.5 ± 0.1 | 5.7 ± 0.21 | 55 ± 6.62 | 0.13 | 0.13 | 158 | 64.7 ± 0.4 | 61.7 ± 0.1 | 1.7 ± 0.2 | Ki fold higher than WT ([1]; R400H vs MalA WT): 5.4 fold
R600H: pathogenic human GAA mutant transiently expressed in COS-7 cells | – | – | – | – | – | – | – | – | – | – | – | – | – | activity compared to GAA wild-type [13]: less than 2%
recombinant GAA: recombinant human lysosomal acid α-glucosidase | – | – | – | – | – | – | – | – | – | – | – | – | – | Tm ([14]; pH 4.0): 53.7 ± 0.2 °C; Tm ([14]; pH 7.4): 47.9 ± 0.7 °C; Tm difference, less than MalA WT at pH 8.5 ([14]; GAA at pH 4.0): 23.3 °C; Tm difference, less than MalA WT at pH 8.5 ([14]; GAA at pH 7.4): 29.1 °C
